Results as given in ChEMBL document CHEMBL1138711, “1,2,3,4-Tetrahydroquinoline-containing alphaVbeta3 integrin antagonists with enhanced oral bioavailability” (Bioorg Med Chem Lett, 2004).

Tests used:
[1] = biological target: Integrin alpha-V/beta-5 (Homo sapiens, UniProt P06756+P18084); test: Inhibitory concentration for human vitronectin binding to immobilized alphaV-beta5 integrin; type: protein-complex assay
[2] = Oral bioavailability in rat; type: ADME, organism-based; settings: in vivo
How it was run: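 Rats dosed orally at 10 mg/kg (N = 4) and intravenously at 2 mg/kg (N = 4) unless otherwise noted. The oral vehicle was D5W (5% dextrose) adjusted to pH 2 with 0.1 N HCl. Plasma drug levels were measured by LC/MS, and bioavailability was derived by comparing oral with intravenous exposure.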

[3] = biological target: Integrin alpha-IIb/beta-3 (Homo sapiens, UniProt P05106+P08514); test: Inhibitory concentration for biotinylated fibrinogen binding to immobilized alpha IIb beta-3 integrin; type: protein-complex assay
Chain of Integrin alpha-IIb/beta-3 (P05106 27-788 limits assumed): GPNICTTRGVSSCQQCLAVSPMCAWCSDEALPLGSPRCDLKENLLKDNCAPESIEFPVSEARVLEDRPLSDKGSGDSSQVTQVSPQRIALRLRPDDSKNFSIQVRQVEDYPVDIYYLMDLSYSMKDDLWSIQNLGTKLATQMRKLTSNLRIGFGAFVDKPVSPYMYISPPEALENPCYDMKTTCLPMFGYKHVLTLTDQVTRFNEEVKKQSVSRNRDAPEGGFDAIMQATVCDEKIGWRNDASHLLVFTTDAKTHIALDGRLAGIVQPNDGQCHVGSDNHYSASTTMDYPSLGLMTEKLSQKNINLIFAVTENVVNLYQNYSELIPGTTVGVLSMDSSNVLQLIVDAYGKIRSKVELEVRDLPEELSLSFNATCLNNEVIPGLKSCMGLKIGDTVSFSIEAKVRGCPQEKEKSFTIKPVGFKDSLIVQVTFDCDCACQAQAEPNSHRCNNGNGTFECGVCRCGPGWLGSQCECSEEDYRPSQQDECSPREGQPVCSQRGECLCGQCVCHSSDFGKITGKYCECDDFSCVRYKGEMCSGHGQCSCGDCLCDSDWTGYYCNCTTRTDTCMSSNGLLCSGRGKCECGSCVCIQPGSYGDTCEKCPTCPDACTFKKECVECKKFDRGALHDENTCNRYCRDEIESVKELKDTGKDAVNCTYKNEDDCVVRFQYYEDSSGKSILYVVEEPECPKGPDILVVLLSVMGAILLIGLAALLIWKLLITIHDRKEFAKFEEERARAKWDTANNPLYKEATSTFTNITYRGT
Chain of Integrin alpha-IIb/beta-3 (P08514 32-887 limits assumed): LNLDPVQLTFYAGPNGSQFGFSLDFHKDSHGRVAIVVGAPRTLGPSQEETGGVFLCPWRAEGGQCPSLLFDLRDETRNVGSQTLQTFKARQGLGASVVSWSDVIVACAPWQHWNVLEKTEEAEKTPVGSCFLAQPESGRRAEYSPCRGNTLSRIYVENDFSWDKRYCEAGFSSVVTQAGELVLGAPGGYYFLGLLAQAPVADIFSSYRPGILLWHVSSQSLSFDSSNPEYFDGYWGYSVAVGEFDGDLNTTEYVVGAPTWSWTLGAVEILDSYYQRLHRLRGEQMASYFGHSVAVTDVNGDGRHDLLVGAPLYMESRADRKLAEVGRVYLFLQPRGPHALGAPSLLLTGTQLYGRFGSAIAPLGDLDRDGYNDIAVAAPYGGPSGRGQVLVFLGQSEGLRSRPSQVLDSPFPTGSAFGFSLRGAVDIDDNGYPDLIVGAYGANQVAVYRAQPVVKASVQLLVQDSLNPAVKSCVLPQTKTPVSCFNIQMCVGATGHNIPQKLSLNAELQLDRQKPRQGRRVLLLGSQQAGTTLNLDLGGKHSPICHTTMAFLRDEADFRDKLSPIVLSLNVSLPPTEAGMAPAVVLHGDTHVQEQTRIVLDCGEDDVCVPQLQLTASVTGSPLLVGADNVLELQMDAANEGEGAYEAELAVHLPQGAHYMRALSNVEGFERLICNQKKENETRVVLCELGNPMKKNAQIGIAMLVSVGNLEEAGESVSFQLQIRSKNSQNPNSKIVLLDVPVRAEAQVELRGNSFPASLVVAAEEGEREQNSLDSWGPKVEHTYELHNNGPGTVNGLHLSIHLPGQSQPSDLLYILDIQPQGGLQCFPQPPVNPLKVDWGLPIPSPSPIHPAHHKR
Chain of Integrin alpha-IIb/beta-3 (P08514 891-1039 limits assumed): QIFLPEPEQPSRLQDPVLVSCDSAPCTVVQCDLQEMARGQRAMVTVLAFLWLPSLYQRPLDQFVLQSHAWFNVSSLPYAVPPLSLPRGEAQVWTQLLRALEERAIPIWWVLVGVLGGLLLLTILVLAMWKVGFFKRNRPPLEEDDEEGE

[4] = biological target: Integrin alpha-V/beta-3 (Homo sapiens, UniProt P05106+P06756); test: Inhibitory concentration for human vitronectin binding to immobilized alphaV-beta3 integrin; type: protein-complex assay
Chain of Integrin alpha-V/beta-3 (P05106 27-788 limits assumed): as the sequence (P05106 27-788 limits assumed) above
Chain of Integrin alpha-V/beta-3 (P06756 31-889 limits assumed): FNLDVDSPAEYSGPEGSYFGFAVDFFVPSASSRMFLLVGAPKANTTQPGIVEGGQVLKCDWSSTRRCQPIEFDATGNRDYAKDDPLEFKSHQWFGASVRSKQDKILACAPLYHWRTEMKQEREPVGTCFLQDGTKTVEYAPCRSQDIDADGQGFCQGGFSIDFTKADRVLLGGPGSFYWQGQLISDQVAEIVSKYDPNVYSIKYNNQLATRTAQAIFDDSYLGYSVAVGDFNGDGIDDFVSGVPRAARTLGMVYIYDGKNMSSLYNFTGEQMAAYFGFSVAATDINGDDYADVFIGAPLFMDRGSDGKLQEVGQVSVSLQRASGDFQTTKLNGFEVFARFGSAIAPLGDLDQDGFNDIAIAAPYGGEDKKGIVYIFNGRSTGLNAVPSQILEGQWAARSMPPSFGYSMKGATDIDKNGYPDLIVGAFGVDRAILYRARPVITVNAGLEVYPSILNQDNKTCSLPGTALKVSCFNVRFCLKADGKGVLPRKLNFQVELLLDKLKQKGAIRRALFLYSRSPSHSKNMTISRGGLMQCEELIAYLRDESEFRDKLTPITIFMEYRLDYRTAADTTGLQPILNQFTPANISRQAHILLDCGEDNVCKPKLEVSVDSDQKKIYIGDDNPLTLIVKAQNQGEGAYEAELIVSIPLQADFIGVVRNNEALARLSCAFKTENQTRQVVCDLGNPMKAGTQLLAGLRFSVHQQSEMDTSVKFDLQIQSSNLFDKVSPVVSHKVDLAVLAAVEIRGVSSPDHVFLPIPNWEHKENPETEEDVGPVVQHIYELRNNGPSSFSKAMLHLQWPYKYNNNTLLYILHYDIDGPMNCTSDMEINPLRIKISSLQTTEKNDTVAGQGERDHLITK
Chain of Integrin alpha-V/beta-3 (P06756 891-1048 limits assumed): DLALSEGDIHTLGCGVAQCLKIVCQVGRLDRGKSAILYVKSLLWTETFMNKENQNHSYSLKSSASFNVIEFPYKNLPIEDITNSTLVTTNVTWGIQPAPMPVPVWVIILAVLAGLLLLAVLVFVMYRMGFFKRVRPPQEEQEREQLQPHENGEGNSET

[5] = Plasma half-life when administered perorally at 30 mg/kg dose; type: ADME, organism-based; set-up: dose 30 mg/kg, route oral; settings: rat, po
[6] = Maximum plasma concentration when administered perorally at 30 mg/kg dose; type: ADME, organism-based; set-up: dose 30 mg/kg, route oral; settings: rat, po
[7] = Maximum plasma concentration when administered perorally at 15 mg/kg dose in rat; type: ADME, organism-based; set-up: dose 15 mg/kg, route oral; settings: po
[8] = Time to reach maximum plasma concentration when administered perorally at 15 mg/kg dose in rat; type: ADME, organism-based; set-up: dose 15 mg/kg, route oral; settings: po
[9] = Plasma half-life when administered perorally at 10 mg/kg dose; settings: rat, in vivo, po

Chain of Integrin alpha-V/beta-5 (P06756 31-889 limits assumed): as the sequence (P06756 31-889 limits assumed) above
Chain of Integrin alpha-V/beta-5 (P06756 891-1048 limits assumed): as the sequence (P06756 891-1048 limits assumed) above
Chain of Integrin alpha-V/beta-5 (P18084 24-799 limits assumed): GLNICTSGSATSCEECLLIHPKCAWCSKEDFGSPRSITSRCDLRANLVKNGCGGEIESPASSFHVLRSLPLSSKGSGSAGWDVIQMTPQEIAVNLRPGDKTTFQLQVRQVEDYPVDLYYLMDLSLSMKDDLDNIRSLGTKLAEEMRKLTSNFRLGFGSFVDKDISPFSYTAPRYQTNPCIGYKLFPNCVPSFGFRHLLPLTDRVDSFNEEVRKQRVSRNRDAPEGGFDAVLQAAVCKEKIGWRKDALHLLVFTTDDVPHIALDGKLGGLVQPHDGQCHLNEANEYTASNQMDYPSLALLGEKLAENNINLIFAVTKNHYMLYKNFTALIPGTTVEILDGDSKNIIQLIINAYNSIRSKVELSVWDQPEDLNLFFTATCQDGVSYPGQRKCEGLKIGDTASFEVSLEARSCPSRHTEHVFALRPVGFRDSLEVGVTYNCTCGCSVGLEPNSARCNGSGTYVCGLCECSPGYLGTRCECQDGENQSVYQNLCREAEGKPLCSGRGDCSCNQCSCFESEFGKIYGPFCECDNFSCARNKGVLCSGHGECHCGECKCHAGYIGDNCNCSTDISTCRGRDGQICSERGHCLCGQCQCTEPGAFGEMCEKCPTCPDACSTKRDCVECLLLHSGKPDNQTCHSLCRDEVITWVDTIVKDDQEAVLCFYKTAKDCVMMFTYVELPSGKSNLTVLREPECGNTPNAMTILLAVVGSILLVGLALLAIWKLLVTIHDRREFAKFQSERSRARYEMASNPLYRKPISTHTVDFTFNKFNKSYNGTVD

| IC50 [1] [nM] | bioavailability [2] [%] | IC50 [3] [nM] | IC50 [4] [nM] | half-life [5] [h] | Cmax ([6]; plasma) [nM] | F [2] [%] | Cmax [7] [nM] | Tmax [8] [h] | T1/2 [9] [h] | Cmax ([6]; in vivo) [nM] | SMILES |
| --- | --- | --- | --- | --- | --- | --- | --- | --- | --- | --- | --- |
| 36 | 1 | 870 | 0.5 | – | – | – | – | – | – | – | O=C(O)C[C@H](c1cnc2ccccc2c1)C1CCN(C(=O)CCCc2ccc3c(n2)NCCC3)CC1 |
| 2.2 | 4 | 1100 | 0.8 | 3 | 500 | – | – | – | – | – | O=C(O)C[C@@H](CC1CCN(C(=O)CCc2ccc3c(n2)NCCC3)CC1)c1cnc2ccccc2c1 |
| 270 | – | 2900 | 2.6 | – | – | – | – | – | – | – | O=C(O)C[C@H](NC(=O)C1CCN(C(=O)CCc2ccc3c(n2)NCCC3)CC1)c1cnc2ccccc2c1 |
| 470 | 4 | 170 | 3.6 | 7 | 800 | – | – | – | – | – | O=C(O)C[C@H](NC(=O)C1CCN(C(=O)CCCNC2=NCCN2)CC1)c1cnc2ccccc2c1 |
| 260 | – | 15000 | 3.7 | – | – | 100 | – | – | – | – | O=C(O)C[C@@H](C1CCN(C(=O)CCCc2ccc3c(n2)NCCC3)CC1)C1CNc2ccccc2C1 (mixture of isomers) |
| – | – | 14000 | – | – | – | – | 21000 | 2 | – | – | O=C(O)CC(CC1CCN(C(=O)CCc2ccc3c(n2)NCCC3)CC1)C1CNc2ccccc2C1 (racemic) |
| 3.1 | – | 1800 | 0.4 | 2 | – | 2 | – | – | – | 100 | COc1ccc([C@@H](CC(=O)O)CC2CCN(C(=O)CCc3ccc4c(n3)NCCC4)CC2)cn1 (stereo in doubt; form 1) |
| 1000 | – | > 50000 | 26 | – | – | – | – | – | – | – | O=C(O)C[C@@H](CC1CCN(C(=O)CCc2ccc3c(n2)NCCC3)CC1)c1cnc2c(c1)CCCC2 (stereo in doubt; form 1) |
| 98 | – | > 50000 | 16 | – | – | – | – | – | – | – | COc1ccc([C@@H](CC(=O)O)CC2CCN(C(=O)CCc3ccc4c(n3)NCCC4)CC2)cn1 (stereo in doubt; form 2) |
| 2200 | – | > 50000 | 52 | – | – | – | – | – | – | – | O=C(O)C[C@@H](CC1CCN(C(=O)CCc2ccc3c(n2)NCCC3)CC1)c1cnc2c(c1)CCCC2 (stereo in doubt; form 4) |

The remaining lines, values behind:

| SMILES | IC50 [1] [nM] | bioavailability [2] [%] | IC50 [3] [nM] | IC50 [4] [nM] | half-life [5] [h] | Cmax ([6]; plasma) [nM] | F [2] [%] | Cmax [7] [nM] | Tmax [8] [h] | T1/2 [9] [h] | Cmax ([6]; in vivo) [nM] |
| --- | --- | --- | --- | --- | --- | --- | --- | --- | --- | --- | --- |
| O=C(O)C[C@@H]1Cc2ccc(OCCCNc3ccccn3)cc2Cc2ccccc21 | 2.9 | – | 1200 | 4 | – | – | – | – | – | – | – |
| CN1CC(C(CC(=O)O)CC2CCN(C(=O)CCc3ccc4c(n3)NCCC4)CC2)Cc2ccccc21 (racemic) | 180 | – | > 50000 | 49 | – | – | – | – | – | – | – |
| O=C(O)C[C@@H](C1CCN(C(=O)CCCc2ccc3c(n2)NCCC3)CC1)C1CNc2ccccc2C1 (single isomer, unassigned; isomer b) | 2500 | – | > 50000 | 70 | – | – | – | – | – | – | – |
| O=C(O)C[C@@H](C1CCN(C(=O)CCCc2ccc3c(n2)NCCC3)CC1)C1CNc2ccccc2C1 (single isomer, unassigned; isomer d) | 160 | – | 17000 | 5.4 | – | – | 52 | – | – | 1 | 58000 |
| O=C(O)C[C@@H](CC1CCN(C(=O)CCc2ccc3c(n2)NCCC3)CC1)c1cnc2c(c1)CCCC2 (stereo in doubt; 28) | 11 | – | 3000 | 1.6 | – | – | 0 | – | – | – | – |
| COc1ccc([C@@H](CC(=O)O)CC2CCN(C(=O)CCc3ccc4c(n3)NCCC4)CC2)cn1 (stereo in doubt; 34) | 2.7 | – | 6100 | 0.7 | – | – | 8 | – | – | – | 900 |
| O=C(O)C[C@@H](C1CCN(C(=O)CCCc2ccc3c(n2)NCCC3)CC1)C1CNc2ccccc2C1 (stereo in doubt; form 1) | 44 | – | 13000 | 1.6 | 2 | – | 46 | – | – | – | 8000 |
| O=C(O)C[C@@H](C1CCN(C(=O)CCCc2ccc3c(n2)NCCC3)CC1)C1CNc2ccccc2C1 (stereo in doubt; form 2) | 1500 | – | > 50000 | 100 | – | – | – | – | – | – | – |
